Reference: ChEMBL document CHEMBL1126822, “7 alpha-Methyl- and 11 beta-ethoxy-substitution of [125I]-16 alpha-iodoestradiol: effect on estrogen receptor-mediated target tissue uptake” (J Med Chem, 1993)

Experiments:
Conditions in all cases: in vivo
Rattus norvegicus [1] = assay: Tissue uptake (plasma) of [125I]- after administration of [125I]-labeled compound to immature female rats (n=4) in the absence of 60 microg coinjected estradiol after 2 hours; assay type: ADME, organism-based
Summary of the method: (§1)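 Immature female Fischer rats, 24 days old, 55-60 g, unanesthetized in retention cages, given HPLC-purified 125I-labeled steroid (3 μCi, 111 kBq) via lateral tail vein in 200 μL of 9% ethanol-saline with 1% Tween-80. The blocking group was coinjected with 60 μg unlabeled estradiol and sampled at 1 h. Animals were killed under ether at 0.5-24 h. Tissues were KCl-washed, blotted, weighed and gamma-counted. Results are % ID/g, with variation as small-sample-corrected %CV.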

Rattus norvegicus [2] = assay: Tissue uptake (thyroid) of [125I]- after administration of [125I]-labeled compound to immature female rats (n=3) in the presence of 60 microg coinjected estradiol after 1 hour; assay type: ADME, organism-based, Thyroid gland
Summary of the method: (§2)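 Immature female Fischer rats, 24 days old, 55-60 g, unanesthetized in retention cages, got HPLC-purified n.c.a. 125I-labeled steroid (3 μCi, 111 kBq) by lateral tail vein. Dose was given in 200 μL saline with 9% ethanol and 1% Tween-80. Deep ether anesthesia, axillary artery cut; tissues KCl-washed, blotted, weighed, gamma-counted as % ID/g; variation as small-sample-corrected %CV.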

Rattus norvegicus [3] = assay: Tissue uptake (liver) of [125I]- after administration of [125I]-labeled compound to immature female rats (n=5) in the absence of 60 microg coinjected estradiol after 1 hour; assay type: ADME, organism-based; summary of the method: as §1
Rattus norvegicus [4] = assay: Tissue uptake (muscle) of [125I]- after administration of [125I]-labeled compound to immature female rats (n=3) in the absence of 60 microg coinjected estradiol after 24 hours; assay type: ADME, organism-based; summary of the method: as §1
Rattus norvegicus [5] = assay: Tissue uptake (fat) of [125I]- after administration of [125I]-labeled compound to immature female rats (n=4) in the absence of 60 microg coinjected estradiol after 2 hours; assay type: ADME, organism-based; summary of the method: as §1
Rattus norvegicus [6] = assay: Tissue uptake (fat) of [125I]- after administration of [125I]-labeled compound to immature female rats (n=3) in the absence of 60 microg coinjected estradiol after 24 hours; assay type: ADME, organism-based; summary of the method: as §1
Rattus norvegicus [7] = assay: Tissue uptake (spleen) of [125I]- after administration of [125I]-labeled compound to immature female rats (n=3) in the presence of 60 microg coinjected estradiol after 1 hour; assay type: ADME, organism-based; summary of the method: as §2
Rattus norvegicus [8] = assay: Tissue uptake (fat) of [125I]- after administration of [125I]-labeled compound to immature female rats (n=5) in the absence of 60 microg coinjected estradiol after 1 hour; assay type: ADME, organism-based; summary of the method: as §1
Rattus norvegicus [9] = assay: Tissue uptake (uterus) of [125I]- after administration of [125I]-labeled compound to immature female rats (n=5) in the absence of 60 microg coinjected estradiol after 1 hour; assay type: ADME, organism-based; summary of the method: as §2
Rattus norvegicus [10] = assay: Tissue uptake (uterus) of [125I]- after administration of [125I]-labeled compound to immature female rats (n=3) in the absence of 60 microg coinjected estradiol. (0.5 hours after injection) (% coefficient of variation); assay type: ADME, organism-based; summary of the method: as §2
Rattus norvegicus [11] = assay: Tissue uptake (muscle) of [125I]- after administration of [125I]-labeled compound to immature female rats (n=3) in the absence of 60 microg coinjected estradiol after 0.5 hours; assay type: ADME, organism-based; summary of the method: as §1
Rattus norvegicus [12] = assay: Tissue uptake (blood) of [125I]- after administration of [125I]-labeled compound to immature female rats (n=5) in the absence of 60 microg coinjected estradiol after 1 hour; assay type: ADME, organism-based; summary of the method: as §1
Rattus norvegicus [13] = assay: Tissue uptake (lungs) of [125I]- after administration of [125I]-labeled compound to immature female rats (n=4) in the absence of 60 microg coinjected estradiol after 2 hours; assay type: ADME, organism-based; summary of the method: as §1
Rattus norvegicus [14] = assay: Tissue uptake (fat) of [125I]- after administration of [125I]-labeled compound to immature female rats (n=3) in the presence of 60 microg coinjected estradiol after 1 hour; assay type: ADME, organism-based; summary of the method: as §1
Rattus norvegicus [15] = assay: Tissue uptake (thyroid) of [125I]- after administration of [125I]-labeled compound to immature female rats (n=4) in the absence of 60 microg coinjected estradiol after 5 hours; assay type: ADME, organism-based, Thyroid gland; summary of the method: as §2
Rattus norvegicus [16] = assay: Tissue uptake (muscle) of [125I]- after administration of [125I]-labeled compound to immature female rats (n=4) in the absence of 60 microg coinjected estradiol after 5 hours; assay type: ADME, organism-based; summary of the method: as §1
Rattus norvegicus [17] = assay: Tissue uptake (kidneys) of [125I]- after administration of [125I]-labeled compound to immature female rats (n=3) in the absence of 60 microg coinjected estradiol after 0.5 hours; assay type: ADME, organism-based, Kidney; summary of the method: as §1
Rattus norvegicus [18] = assay: Tissue uptake (kidneys) of [125I]- after administration of [125I]-labeled compound to immature female rats (n=3) in the presence of 60 microg coinjected estradiol after 1 hour; assay type: ADME, organism-based, Kidney; summary of the method: as §1
Rattus norvegicus [19] = assay: Tissue uptake (kidneys) of [125I]- after administration of [125I]-labeled compound to immature female rats (n=4) in the absence of 60 microg coinjected estradiol after 5 hours; assay type: ADME, organism-based, Kidney; summary of the method: as §1
Rattus norvegicus [20] = assay: Tissue uptake (spleen) of [125I]- after administration of [125I]-labeled compound to immature female rats (n=5) in the absence of 60 microg coinjected estradiol after 1 hour; assay type: ADME, organism-based; summary of the method: as §2
Rattus norvegicus [21] = assay: Tissue uptake (blood) of [125I]- after administration of [125I]-labeled compound to immature female rats (n=4) in the absence of 60 microg coinjected estradiol after 2 hours; assay type: ADME, organism-based; summary of the method: as §1
Rattus norvegicus [22] = assay: Tissue uptake (uterus) of [125I]- after administration of [125I]-labeled compound to immature female rats (n=4) in the absence of 60 microg coinjected estradiol after 2 hours; assay type: ADME, organism-based; summary of the method: as §2
Rattus norvegicus [23] = assay: Tissue uptake (fat) of [125I]- after administration of [125I]-labeled compound to immature female rats (n=3) in the absence of 60 microg coinjected estradiol after 0.5 hours; assay type: ADME, organism-based; summary of the method: as §1
Rattus norvegicus [24] = assay: Tissue uptake (blood) of [125I]- after administration of [125I]-labeled compound to immature female rats (n=4) in the absence of 60 microg coinjected estradiol. (5 hours after injection) (% coefficient of variation); assay type: ADME, organism-based; summary of the method: as §1
Rattus norvegicus [25] = assay: Tissue uptake (blood) of [125I]- after administration of [125I]-labeled compound to immature female rats (n=3) in the absence of 60 microg coinjected estradiol. (24 hours after injection) (% coefficient of variation); assay type: ADME, organism-based; summary of the method: as §1
Rattus norvegicus [26] = assay: Tissue uptake (uterus) of [125I]- after administration of [125I]-labeled compound to immature female rats (n=3) in the absence of 60 microg coinjected estradiol after 0.5 hours; assay type: ADME, organism-based; summary of the method: as §2
Rattus norvegicus [27] = assay: Tissue uptake (brain) of [125I]- after administration of [125I]-labeled compound to immature female rats (n=3) in the presence of 60 microg coinjected estradiol after 1 hour; assay type: ADME, organism-based; summary of the method: as §1
Rattus norvegicus [28] = assay: Tissue uptake (blood) of [125I]- after administration of [125I]-labeled compound to immature female rats (n=4) in the absence of 60 microg coinjected estradiol after 5 hours; assay type: ADME, organism-based; summary of the method: as §1
Rattus norvegicus [29] = assay: Tissue uptake (brain) of [125I]- after administration of [125I]-labeled compound to immature female rats (n=3) in the absence of 60 microg coinjected estradiol after 0.5 hours; assay type: ADME, organism-based; summary of the method: as §1
Rattus norvegicus [30] = assay: Tissue uptake (uterus) of [125I]- after administration of [125I]-labeled compound to immature female rats (n=3) in the absence of 60 microg coinjected estradiol. (24 hours after injection) (% coefficient of variation); assay type: ADME, organism-based; summary of the method: as §2

Compound	ID/g (Rattus norvegicus [2])	ID/g (Rattus norvegicus [3])	ID/g (Rattus norvegicus [4])	ID/g (Rattus norvegicus [5])	ID/g (Rattus norvegicus [6])	ID/g (Rattus norvegicus [7])	ID/g (Rattus norvegicus [8])	ID/g (Rattus norvegicus [9])	ID/g (Rattus norvegicus [11])	ID/g (Rattus norvegicus [12])	ID/g (Rattus norvegicus [13])	ID/g (Rattus norvegicus [14])	ID/g (Rattus norvegicus [15])	ID/g (Rattus norvegicus [16])	ID/g (Rattus norvegicus [17])	ID/g (Rattus norvegicus [18])	ID/g (Rattus norvegicus [20])	ID/g (Rattus norvegicus [21])	ID/g (Rattus norvegicus [22])	ID/g (Rattus norvegicus [23])	further results
C[C@@H]1Cc2cc(O)ccc2[C@H]2CC[C@]3(C)[C@@H](O)[C@H](I)C[C@H]3[C@H]12	43.5%	1.26%	0.01%	1.12%	0.03%	0.43%	1.79%	5.25%	0.54%	0.38%	0.32%	1.64%	320.54%	0.06%	1.3%	0.51%	0.43%	0.32%	6.35%	2.2%	ID/g (Rattus norvegicus [1]): 0.49%; ID/g (Rattus norvegicus [10]): 4.32%; ID/g (Rattus norvegicus [19]): 0.25%; ID/g (Rattus norvegicus [24]): 0.28%; ID/g (Rattus norvegicus [25]): 0.03%
CCO[C@H]1C[C@]2(C)[C@@H](O)[C@H](I)C[C@H]2[C@@H]2CCc3cc(O)ccc3[C@H]21	156.51%	3.48%	0.13%	0.94%	0.15%	1.6%	1.51%	11.67%	1.05%	1.01%	1.01%	1.63%	703.1%	0.35%	2.26%	1.61%	1.49%	0.89%	13.08%	2.47%	ID/g (Rattus norvegicus [26]): 7.85%; ID/g (Rattus norvegicus [27]): 0.42%; ID/g (Rattus norvegicus [28]): 0.7%; ID/g (Rattus norvegicus [29]): 0.68%; ID/g (Rattus norvegicus [30]): 1.64%
